“Also recorded” adds a separate entry of the source.
Columns and labels:
[1] = tested on: CXCR2-mediated phosphorylation of ERK1/2; assay: CXCL8-induced ERK1/2 phosphorylation in HEK293 cells expressing CXCR2; format: cell-based, human; details: 10 μM compound, CXCL8 100 ng/mL, 0–30 min
Method in brief: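 G418-selected HEK293 pool stably expressing human CXCR2, 5 × 10^6 cells per 60 mm plate. […] Lysis was at 0, 5, 15 and 30 min in SDS/deoxycholate/Triton buffer with PMSF, aprotinin and leupeptin. Phospho-ERK1/2 and total ERK1/2 were detected by Western blot.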

[2] = tested on: PAF-induced Ca2+ flux; assay: PAF-induced Ca2+ flux in hPMNs; format: cell-based, human; details: for effect on PAF-induced Ca2+ flux, in words: hPMNs, concentrations up to 5 μM
[3] = tested on: fMLF-induced Ca2+ flux; assay: fMLF-induced Ca2+ flux in hPMNs; format: cell-based, human; details: for effect on fMLF-induced Ca2+ flux, in words: hPMNs, concentrations up to 5 μM
Method in brief: (§1)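 Human PMNs were isolated from healthy donor blood by dextran sedimentation, Histopaque 1077 gradient and hypotonic red cell lysis (>95% pure, >98% viable). Cells were dye-loaded (FLIPR Calcium 3) in Ca/Mg-free HBSS with 10 mM HEPES plus test compound or 1% DMSO for 30 min at 37 °C. They were then resuspended in HBSS+ with compound re-added, at 10^5 cells/well. Agonist final: C5a 50 nM, fMLF 10 nM. Fluorescence (ex 485/em 525 nm) was read every 5 s for 240–500 s at room temperature, max–min as % of DMSO control.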

[4] = biological target: T1, CXCR2 (Homo sapiens, UniProt P25025); assay: CXCR2 cell surface expression by flow cytometry in HEK293 cells; format: cell-based; details: 10 μM, 60 min exposure
T1 sequence (P25025 1-360): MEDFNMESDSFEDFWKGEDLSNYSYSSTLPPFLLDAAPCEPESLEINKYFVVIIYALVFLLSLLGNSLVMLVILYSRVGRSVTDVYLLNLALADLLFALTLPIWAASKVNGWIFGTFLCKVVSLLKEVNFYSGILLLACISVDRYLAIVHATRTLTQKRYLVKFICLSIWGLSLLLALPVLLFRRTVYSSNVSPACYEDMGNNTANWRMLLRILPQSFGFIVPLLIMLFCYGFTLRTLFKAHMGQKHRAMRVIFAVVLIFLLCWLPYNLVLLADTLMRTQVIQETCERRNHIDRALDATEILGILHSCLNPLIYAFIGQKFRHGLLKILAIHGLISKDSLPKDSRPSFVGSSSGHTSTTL
Method in brief: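 Stable HEK293-CXCR2 cells were pretreated with 1% DMSO vehicle or test compound for 60 min; untransfected HEK293 served as negative isotype control. Cells were stained with PE-conjugated anti-human CXCR2 mouse monoclonal (1:100) at 4 °C for 60 min, washed, and fixed in 2% formaldehyde/PBS. PE signal was quantified by flow cytometry; data representative of three independent experiments.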

[5] = tested on: CXCR1 and CXCR2; assay: CXCL8-stimulated Ca2+ flux in hPMNs; format: cell-based, human; details: 1 μM compound
Method in brief: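 Human PMNs isolated from blood by dextran sedimentation, Histopaque 1077 gradient and hypotonic red-cell lysis (>95% pure, >98% viable). Cells loaded with FLIPR Calcium 3 dye in Ca2+/Mg2+-free HBSS with 10 mM HEPES plus test compound or DMSO (1% final), 37 °C, 30 min. They were then pelleted and resuspended in HBSS with Ca2+/Mg2+, and compound was re-added at the same concentration. Fluorescence was read at 10^5 cells/well: 15 s basal, then agonist injected.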

[6] = tested on: C5a-induced Ca2+ flux; assay: C5a-induced Ca2+ flux in hPMNs; format: cell-based, human; details: for effect on C5a-induced Ca2+ flux, in words: hPMNs, concentrations up to 5 μM
Method in brief: as §1

[7] = biological target: T1, CXCR2; assay: Competition [125I]-CXCL8 binding assay, HEK293-hCXCR2 membranes; details: up to 10 μM compound, 25 pM radioligand
[8] = tested on: male CD1 Swiss mice; assay: Murine air-pouch model of inflammation; format: in vivo, mouse; details: 0.2 mg/kg iv, 3 h before 2% carrageenan; vs positive control cohort, p < 0.01
Method in brief: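 Dorsal air pouch in 10–15-week-old male CD1 Swiss mice: 2 mL air sc, reinflated with 1.5 mL next day. Test compound (0.02 or 0.20 mg/kg) in PEG400:DMF:saline 20:20:80, or vehicle, was given iv by tail vein, n = 5 per cohort. After 3 h, 1 mL PBS or 2% carrageenan in PBS was injected into the pouch. Pouch fluid plus a 2 mL PBS wash was collected 4 h later; cells were counted by trypan blue on a hemocytometer. Student's t-test vs carrageenan/vehicle cohort.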

- IC50 ([2]; Homo sapiens, read-out: IC50, PAF-induced Ca2+ flux): > 5 µM
- IC50 ([3]; Homo sapiens, read-out: IC50, fMLF-induced Ca2+ flux): > 5 µM
- effect on cell surface expression of CXCR2, in words [4]: did not significantly alter
- IC50 ([6]; Homo sapiens, read-out: IC50, C5a-induced Ca2+ flux): > 5 µM
- competition of [125I]-CXCL8 binding to CXCR2 membranes, in words [7]: failed to compete
- competition of [125I]-CXCL8 binding to CXCR2 membranes, in words ([7]; listed as SX-517): unable to compete
Structure (SMILES): O=C(Nc1ccc(F)cc1)c1ccc(SCc2ccccc2B(O)O)nc1 [Compound 7, 2-((5-(4-Fluorophenylcarbamoyl)pyridin-2-ylthio)methyl)phenylboronic acid]
- effect on CXCL8-induced ERK1/2 phosphorylation, in words [1]: completely blocked; also recorded: directly antagonized
- effect on CXCL8-induced ERK1/2 phosphorylation, in words ([1]; listed as SX-517): antagonized
- effect on PAF-induced Ca2+ flux, in words [2]: failed to inhibit; also recorded: no inhibition
- effect on PAF-induced Ca2+ flux, in words ([2]; listed as SX-517): no effect
- effect on fMLF-induced Ca2+ flux, in words [3]: failed to inhibit; also recorded: no inhibition
- effect on fMLF-induced Ca2+ flux, in words ([3]; listed as SX-517): no effect
- effect on CXCL8-stimulated Ca2+ flux, in words [5]: completely eliminate
- effect on C5a-induced Ca2+ flux, in words [6]: failed to inhibit; also recorded: no inhibition
- effect on C5a-induced Ca2+ flux, in words ([6]; listed as SX-517): no effect
- total cell count in inflammatory pouch infiltrate, in words [8]: significant reduction; also recorded: significantly reduced

— article PMC4207547 (Journal of Medicinal Chemistry, 2014)
